Measurements taken from ChEMBL document CHEMBL1151417, “Cytotoxic triterpenoid glycosides from the roots of Gordonia chrysandra” (J Nat Prod, 2009).

Columns and labels:
Assay type in all cases: functional, cell-based
[1] = system: BGC-823; assay: Cytotoxicity against human BGC823 cells after 96 hrs by MTT assay; details: BGC-823, 96 h
Method in brief: (§1)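 Cells kept in RPMI 1640 with 10% FBS, L-glutamine, penicillin/streptomycin at 37 °C, 5% CO2. 1.5 × 10³ cells/well seeded; after 24 h compounds added in DMSO at five final concentrations (0.01-10 […]), triplicate wells, 96 h exposure. MTT (0.5 mg/mL) 4 h at 37 °C, formazan dissolved in DMSO, A570 read. IC50 = 50% OD reduction vs control from dose-response curve.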

[2] = system: A2780; assay: Cytotoxicity against human A2780 cells after 96 hrs by MTT assay; details: A2780, 96 h; method in brief: as §1
[3] = system: Bel-7402; assay: Cytotoxicity against human Bel7402 cells after 96 hrs by MTT assay; details: Bel-7402, 96 h; method in brief: as §1
[4] = system: HCT-8; assay: Cytotoxicity against human HCT8 cells after 96 hrs by MTT assay; details: HCT-8, 96 h; method in brief: as §1
[5] = system: A549; assay: Cytotoxicity against human A549 cells after 96 hrs by MTT assay; details: A549, 96 h; method in brief: as §1

Structure (SMILES)	IC50 [1] [µM]	IC50 [2] [µM]	IC50 [3] [µM]	IC50 [4] [µM]	IC50 [5] [µM]
C/C=C(/C)C(=O)O[C@H]1[C@H](OC(=O)/C(C)=C\C)[C@]2(CO)[C@H](O)C[C@]3(C)C(=CC[C@@H]4[C@@]5(C)CC[C@H](O[C@@H]6O[C@H](C(=O)O)[C@@H](O)[C@H](O[C@@H]7OC[C@H](O)[C@H](O)[C@H]7O)[C@H]6O)[C@@](C)(CO)[C@@H]5CC[C@]43C)[C@@H]2CC1(C)C [GORDONOSIDE A]	> 10	5.5	4.7	> 10	> 10
C/C=C(/C)C(=O)O[C@H]1[C@H](OC(=O)/C(C)=C\C)[C@]2(CO)[C@H](OC(C)=O)C[C@]3(C)C(=CC[C@@H]4[C@@]5(C)CC[C@H](O[C@@H]6O[C@H](C(=O)O)[C@@H](O)[C@H](O[C@@H]7OC[C@H](O)[C@H](O)[C@H]7O)[C@H]6O)C(C)(C)[C@@H]5CC[C@]43C)[C@@H]2CC1(C)C [GORDONOSIDE D]	> 10	> 10	> 10	> 10	> 10
C/C=C(/C)C(=O)O[C@H]1[C@H](OC(=O)/C(C)=C\C)[C@]2(CO)[C@H](O)C[C@]3(C)C(=CC[C@@H]4[C@@]5(C)CC[C@H](O[C@@H]6O[C@H](C(=O)O)[C@@H](O)[C@H](O[C@@H]7OC[C@H](O)[C@H](O)[C@H]7O)[C@H]6O)[C@@](C)(C=O)[C@@H]5CC[C@]43C)[C@@H]2CC1(C)C [GORDONOSIDE E]	> 10	2	1.1	2.7	> 10
C/C=C(/C)C(=O)O[C@H]1[C@H](OC(=O)/C(C)=C\C)[C@]2(CO)[C@H](O)[C@H](O)[C@]3(C)C(=CC[C@@H]4[C@@]5(C)CC[C@H](O[C@@H]6O[C@H](C(=O)O)[C@@H](O)[C@H](O[C@@H]7OC[C@H](O)[C@H](O)[C@H]7O)[C@H]6O)[C@@](C)(C(=O)OC)[C@@H]5CC[C@]43C)[C@@H]2CC1(C)C [GORDONOSIDE G]	> 10	> 10	> 10	> 10	> 10
C/C=C(/C)C(=O)O[C@H]1[C@H](OC(=O)/C(C)=C\C)[C@]2(CO)[C@H](O)C[C@]3(C)C(=CC[C@@H]4[C@@]5(C)CC[C@H](O[C@@H]6O[C@H](C(=O)O)[C@@H](O)[C@H](O[C@@H]7OC[C@H](O)[C@H](O)[C@H]7O)[C@H]6O)C(C)(C)[C@@H]5CC[C@]43C)[C@@H]2CC1(C)C [GORDONOSIDE C]	2.5	0.4	0.7	1.2	1.8
C/C=C(/C)C(=O)O[C@H]1[C@H](OC(=O)/C(C)=C\C)[C@]2(CO)[C@H](OC(C)=O)C[C@]3(C)C(=CC[C@@H]4[C@@]5(C)CC[C@H](O[C@@H]6O[C@H](C(=O)O)[C@@H](O)[C@H](O[C@@H]7OC[C@H](O)[C@H](O)[C@H]7O)[C@H]6O)[C@@](C)(CO)[C@@H]5CC[C@]43C)[C@@H]2CC1(C)C [GORDONOSIDE B]	> 10	> 10	> 10	> 10	> 10
C/C=C(/C)C(=O)O[C@H]1[C@H](OC(=O)/C(C)=C\C)[C@]2(CO)[C@H](O)C[C@]3(C)C(=CC[C@@H]4[C@@]5(C)CC[C@H](O[C@@H]6O[C@H](C(=O)O)[C@@H](O)[C@H](O[C@@H]7OC[C@H](O)[C@H](O)[C@H]7O)[C@H]6O)[C@@](C)(C(=O)OC)[C@@H]5CC[C@]43C)[C@@H]2CC1(C)C [GORDONOSIDE F]	> 10	2	1.3	> 10	> 10
CC(=O)O[C@H]1C(=O)[C@@]2(C)[C@H]([C@H](OC(=O)c3ccccc3)[C@]3(O)C[C@H](OC(=O)[C@H](O)[C@@H](NC(=O)c4ccccc4)c4ccccc4)C(C)=C1C3(C)C)[C@]1(OC(C)=O)CO[C@@H]1C[C@@H]2O [PACLITAXEL]	0.04	0.9	6.3	3.6	0.001
